Results of several laboratories.
Each line is one published result; the experiments were not run side by side.
SLC6A4: Sodium-dependent serotonin transporter (SLC6A4, Homo sapiens, UniProt P31645)
rep papain-like protease: Replicase polyprotein 1ab, papain-like protease (rep, Porcine epidemic diarrhea virus, UniProt P0C6Y4)

| SMILES | target | read-out | action | method | endpoint | result |
| --- | --- | --- | --- | --- | --- | --- |
| N#CC[C@@]12C[C@@H]1[C@@H](n1cnc3c(NCCCCCCc4ccccc4)nc(I)nc31)[C@H](O)[C@@H]2O | SLC6A4 | ligand displacement |  | radioligand | Ki | 4.4 µM |
| O=C1CCC(N2Cc3cc(-c4cc5ccccc5cn4)ccc3C2=O)C(=O)N1 (stereo not drawn) | WEE1/CRBN (Homo sapiens, UniProt P30291+Q96SW2) | protein level | degrader |  | DC50 | 0.043 µM |
| CC(C)C[C@H](NC(=O)[C@@H](N)[C@@H](C)O)C(=O)N[C@@H](CCC(N)=O)C(=O)N1CCC[C@H]1C(=O)N1CCC[C@H]1C(=O)N[C@@H](C)C(=O)N[C@@H](CO)C(=O)N[C@@H](CO)C(=O)N[C@@H](CCCNC(=N)N)C(=O)N[C@@H](CCCNC(=N)N)C(=O)N[C@@H](CCCNC(=N)N)C(=O)N[C@@H](Cc1c[nH]cn1)C(=O)N[C@@H](Cc1ccccc1)C(=O)N[C@@H](Cc1c[nH]cn1)C(=O)N[C@@H](Cc1c[nH]cn1)C(=O)N[C@@H](C)C(=O)N[C@@H](CC(C)C)C(=O)N1CCC[C@H]1C(=O)N1CCC[C@H]1C(=O)N[C@@H](C)C(=O)N[C@@H](CCCNC(=N)N)C(=O)O | C3a anaphylatoxin chemotactic receptor (C3AR1, Homo sapiens, UniProt Q16581) | β-arrestin recruitment | agonist |  | EC50 | 0.653 µM |
| O=C(NCc1ccc(Br)cc1)c1c[nH]c(-c2n[nH]c3ncccc23)c1 | E3 ubiquitin-protein ligase NEDD4 (Homo sapiens, UniProt P46934) | binding |  | MST | Kd | 0.0439 µM |
| O=C(NCc1cc(O)c(O)c(Br)c1)c1ccc(Cl)s1 | rep papain-like protease | enzyme activity | inhibitor | FRET | IC50 | 2.73 µM |
| CCOC(=O)[C@@]12C[C@@H]1[C@@H](n1cnc3c(NCCCCCCc4ccccc4)nc(I)nc31)[C@H](O)[C@@H]2O | SLC6A4 | ligand displacement |  | radioligand | Ki | 4.6 µM |
| OC[C@@H]1O[C@@H](OC[C@H]2O[C@@H](OC/C=C/c3ccccc3)[C@H](O)[C@@H](O)[C@@H]2O)[C@H](O)[C@H]1O | POU domain, class 3, transcription factor 3 (Homo sapiens, UniProt P20264) | binding |  | SPR | Kd | 7.57 µM |
| O=C(NCc1cc(O)c(O)c(Br)c1)c1ccc(OC(F)(F)F)cc1 | rep papain-like protease | enzyme activity | inhibitor | FRET | IC50 | 9.96 µM |
| Cc1cc2[nH]cc(C(=O)O)c(=O)n2n1 | Peptidyl-prolyl cis-trans isomerase F, mitochondrial (PPIF, Homo sapiens, UniProt P30405) | binding |  | SPR | Kd | > 20000 µM |
